Test [1] relates to supraoptic nucleus (SON) neurons; μ receptor. The test can be described thus: Whole cell patch clamp, evoked outward / holding current in SON neurons. The class given is cell-based, rat (Sprague Dawley). Particulars: for holding current response in SON: 1 μM, six cells in the SON. (In patch-clamp work, channel activity is measured electrically.)
The test system of test [2] is rat hippocampus membranes. The experiment in a line: Agonist-stimulated [^35S]GTPγS binding in rat hippocampus membranes. The class given is biochemical, rat (Wistar). A general note: GTPγS resists hydrolysis and so accumulates on activated G proteins.
In test [3] the test system is rostral supraoptic nucleus (SON) cells. The test can be described thus: Spontaneous firing rate. Conditions: 1 μM, six cells in the SON. The class given is cell-based, rat (Sprague Dawley). A digest of the protocol: (§1)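 Coronal hypothalamic slices (250 μm) came from halothane-anaesthetised 20–24-day-old rats, cut in ice-cold sucrose ACSF and warmed to 35°C over 30 min. Slices were held submerged in 32°C ACSF (MgCl2 1.2, CaCl2 2.4 mM) gassed with 95% O2/5% CO2. Neurons were visualised by IR-DIC and patched with 5–8 MΩ pipettes (K-gluconate internal, pH 7.2) for whole-cell current and/or voltage clamp.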

For test [4], the system named is suprachiasmatic nucleus (SCN) cells. The experiment in a line: Spontaneous firing rate. The class given is cell-based, rat (Sprague Dawley). Particulars: 1 μM, six cells in the SCN. In a few lines: as §1
Test [5] shares this test system. The test can be described thus: Whole cell patch clamp, holding current in SCN neurons. The format is cell-based, rat (Sprague Dawley). Particulars: 1 μM, six cells in the SCN.
Another test relates to mu-opioid receptor (MOR). Particulars: endomorphins EM1 and EM2; ref [5], [6], [7]; cited from earlier work.

Take CTOP [reference compound]: the “Mx-1 evoked current amplitude in presence of CTOP” value in test [1] (CTOP 100 nM added to bath with 100 nM Mx-1, six SON neurons) turned out to be 3.8 ± 2.0 pA.

For the compound `C=CCN1CC[C@]23c4c5ccc(O)c4O[C@H]2C(=O)CC[C@@]3(O)[C@H]1C5` [naloxone, reference compound], the “inhibition of agonist effect of Mx-1 in promoting incorporation of γ-GTP” value in test [2] (naloxone saturating concentrations (10 μM) with Mx-1) is listed as “inhibited the agonist effect of Mx-1”.

Turning to “NH2-PPPRSPYSGKGLGPGNLLHSALLPIHCICLC-COO^- [Mx-3]”, the “agonist-stimulated activity of Mx-3 compared with Mx-1” value in test [2] ([^35S]GTPγS, rat hippocampus membranes, comparison with Mx-1, discussion) is “greater than that displayed by Mx-1”. Besides, the “[^35S]GTPγS binding at high concentrations (decrease)” value in test [2] (high concentrations, for Mx-1: 1.2, 2.4 and 4.8 μM) was “not observed”. For the same compound, in test [3], the “SFR response in SON” value was “no measurable difference”. For the same compound, the “SFR response in SCN” value in test [4] was “no measurable difference”. The “holding current response in SON” value in test [1] is listed as “no measurable difference”. The “holding current response in SCN” value in test [5] was “no measurable difference”.

On to Tyr-Pro-Trp-Phe-NH2 [EM1], for which, in the test on mu-opioid receptor (MOR), the “binding affinity and selectivity to MOR (in words)” value was “high binding affinity and selectivity to the mu-opioid receptor”.

For the compound NH2-TSRTDGTQS-COO^- [Mx-2], the “SFR response in SON” value in test [3] is listed as “no measurable difference”. Besides, in test [4], the “SFR response in SCN” value is “no measurable difference”. In addition, the “holding current response in SON” value in test [1] is “no measurable difference”. Besides, the “holding current response in SCN” value in test [5] is “no measurable difference”.

Consider Tyr-Pro-Phe-Phe-NH2 [EM2], for which, in the test with mu-opioid receptor (MOR), the “binding affinity and selectivity to MOR (in words)” value was “high binding affinity and selectivity to the mu-opioid receptor”.
